# Activity calls are given as the source filed them. No cut-off for these calls is given here.
# What was measured:
# [1] = tested on: Bacillus subtilis; assay: Antibacterial activity against Bacillus subtilis ATCC 9372 after 24 hrs by broth microdilution method; format: functional; settings: ATCC 9372, 24 h
# Outline: (§1)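 Broth microdilution run to the standard NCCLS-recommended procedure, applied to all newly synthesized compounds, with a panel that included four Gram-positive strains.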
# [2] = tested on: Staphylococcus aureus; assay: Antibacterial activity against methicillin-resistant Staphylococcus aureus ATCC 43300 after 24 hrs by broth microdilution method; format: functional; settings: ATCC 43300, 24 h
# [3] = tested on: Escherichia coli; assay: Antibacterial activity against Escherichia coli ATCC 25922 after 24 hrs by broth microdilution method; format: functional; settings: ATCC 25922, 24 h; outline: as §1
# [4] = tested on: Klebsiella pneumoniae; assay: Antibacterial activity against Klebsiella pneumoniae ATCC 700603 after 24 hrs by broth microdilution method; format: functional; settings: Klebsiella pneumoniae, 700603, 24 h; outline: as §1
# [5] = tested on: Staphylococcus aureus; assay: Antibacterial activity against penicillin-resistant Staphylococcus aureus after 24 hrs by broth microdilution method; format: functional
# [6] = tested on: Staphylococcus aureus; assay: Antibacterial activity against Staphylococcus aureus ATCC 25923 after 24 hrs by broth microdilution method; format: functional; settings: ATCC 25923, 24 h; outline: as §1
# [7] = target: T1, Cell division protein FtsZ (Staphylococcus aureus) (UniProt P0A031); assay: Inhibition of FtsZ in Staphylococcus aureus assessed as ballooning
# T1 sequence (whole entry): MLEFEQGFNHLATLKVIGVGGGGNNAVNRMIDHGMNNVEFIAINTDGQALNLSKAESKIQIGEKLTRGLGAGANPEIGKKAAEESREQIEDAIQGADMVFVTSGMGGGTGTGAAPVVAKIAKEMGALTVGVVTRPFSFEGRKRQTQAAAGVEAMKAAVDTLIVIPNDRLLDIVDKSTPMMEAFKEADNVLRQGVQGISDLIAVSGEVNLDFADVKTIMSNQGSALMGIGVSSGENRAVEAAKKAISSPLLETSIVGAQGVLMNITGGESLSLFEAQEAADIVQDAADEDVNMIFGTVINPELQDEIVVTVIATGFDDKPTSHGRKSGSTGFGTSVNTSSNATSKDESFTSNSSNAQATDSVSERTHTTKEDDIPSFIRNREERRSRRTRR
# [8] = target: T2, Cell division protein FtsZ (Bacillus subtilis) (UniProt A5Z1V5); assay: Inhibition of FtsZ in Bacillus subtilis ATCC 9372 assessed as filamentation
# T2 sequence (whole entry): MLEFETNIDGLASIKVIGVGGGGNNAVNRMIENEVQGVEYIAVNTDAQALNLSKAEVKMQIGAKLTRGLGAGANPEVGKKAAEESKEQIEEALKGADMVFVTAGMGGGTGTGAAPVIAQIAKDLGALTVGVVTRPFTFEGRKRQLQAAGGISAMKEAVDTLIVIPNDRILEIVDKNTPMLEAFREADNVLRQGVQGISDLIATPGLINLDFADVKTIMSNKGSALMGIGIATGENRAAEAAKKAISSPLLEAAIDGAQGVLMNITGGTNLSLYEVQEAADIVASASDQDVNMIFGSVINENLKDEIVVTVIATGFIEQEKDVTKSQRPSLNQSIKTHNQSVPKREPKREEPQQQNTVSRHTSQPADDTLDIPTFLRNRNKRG
SMILES,MIC [1],MIC [2],MIC [3],MIC [4],MIC [5],MIC [6],inhibition [7],inhibition [8]
Fc1ccc(OCc2ccc(Cl)cc2)c(F)c1-c1c[nH]nn1,> 64 µg/mL,> 64 µg/mL,> 64 µg/mL,> 64 µg/mL,> 64 µg/mL,> 64 µg/mL,–,–
Cc1cccc(COc2cccc(Cn3cncn3)c2)c1,> 64 µg/mL,> 64 µg/mL,> 64 µg/mL,> 64 µg/mL,> 64 µg/mL,> 64 µg/mL,–,–
CCCCC(CC)COc1cccc(-c2cn(C)nn2)c1 (stereo not given),32 µg/mL,32 µg/mL,> 64 µg/mL,4 µg/mL,> 64 µg/mL,64 µg/mL,–,–
Fc1ccc(OCCCCOc2ccc(Cl)cc2)c(F)c1-c1c[nH]nn1,> 64 µg/mL,> 64 µg/mL,> 64 µg/mL,> 64 µg/mL,> 64 µg/mL,> 64 µg/mL,–,–
Fc1ccc(OCc2cccc(Cl)c2)c(F)c1-c1c[nH]nn1,16 µg/mL,8 µg/mL,> 64 µg/mL,> 64 µg/mL,16 µg/mL,16 µg/mL,–,–
CCOc1cccc(-c2c[nH]nn2)c1,> 64 µg/mL,> 64 µg/mL,> 64 µg/mL,> 64 µg/mL,> 64 µg/mL,> 64 µg/mL,–,–
CCCCC(CC)COc1cccc(-c2nnco2)c1 (racemic),16 µg/mL,–,> 64 µg/mL,16 µg/mL,–,32 µg/mL,–,–
CCCCC(CC)COc1cccc(Cn2cnnn2)c1 (racemic),> 64 µg/mL,> 64 µg/mL,> 64 µg/mL,8 µg/mL,> 64 µg/mL,> 64 µg/mL,–,–
CCCCC(CC)COc1ccc(-c2c[nH]nn2)cc1 (stereo not given),2 µg/mL,4 µg/mL,> 64 µg/mL,4 µg/mL,4 µg/mL,4 µg/mL,Active,inactive
Cc1ccc(COc2cccc(Cn3cncn3)c2)cc1,> 64 µg/mL,> 64 µg/mL,> 64 µg/mL,> 64 µg/mL,> 64 µg/mL,> 64 µg/mL,–,–
CCCCC(CC)COc1ccc(F)c(C(N)=O)c1F (stereo not given),2 µg/mL,2 to 4 µg/mL,> 64 µg/mL,4 µg/mL,8 µg/mL,4 µg/mL,–,–
c1ccc(COc2cccc(-c3c[nH]nn3)c2)cc1,> 64 µg/mL,> 64 µg/mL,> 64 µg/mL,64 µg/mL,> 64 µg/mL,> 64 µg/mL,–,–
Clc1cccc(COc2cccc(Cn3cncn3)c2)c1,> 64 µg/mL,> 64 µg/mL,> 64 µg/mL,64 µg/mL,> 64 µg/mL,> 64 µg/mL,–,–
Cc1cccc(COc2cccc(-c3c[nH]nn3)c2)c1,32 µg/mL,16 µg/mL,> 64 µg/mL,32 µg/mL,32 µg/mL,32 µg/mL,–,–
Clc1ccc(OCCCCOc2cccc(-c3c[nH]nn3)c2)cc1,> 64 µg/mL,> 64 µg/mL,> 64 µg/mL,> 64 µg/mL,> 64 µg/mL,> 64 µg/mL,–,–
Fc1cccc(COc2ccc(F)c(-c3c[nH]nn3)c2F)c1,> 64 µg/mL,> 64 µg/mL,> 64 µg/mL,> 64 µg/mL,64 µg/mL,64 µg/mL,–,–
Cc1ccc(COc2cccc(-c3c[nH]nn3)c2)cc1,> 64 µg/mL,> 64 µg/mL,> 64 µg/mL,> 64 µg/mL,> 64 µg/mL,32 µg/mL,–,–
CCCCC(CC)COc1ccc(F)c(-c2c[nH]nn2)c1F (racemic),4 µg/mL,4 µg/mL,> 64 µg/mL,8 µg/mL,8 µg/mL,8 µg/mL,–,–
NC(=O)c1c(F)ccc(OCc2nc(-c3ccc(Cl)cc3)c(Br)o2)c1F,–,0.06 µg/mL,–,–,–,–,–,–
CCCCC(CC)COc1cccc(-c2cnnn2C)c1 (stereo not given),64 µg/mL,> 64 µg/mL,> 64 µg/mL,16 µg/mL,> 64 µg/mL,64 µg/mL,–,–

# — ChEMBL document CHEMBL4184277, “Substitution of terminal amide with 1H-1,2,3-triazole: Identification of unexpected class of potent antibacterial agents” (2018)
